{
  "source": "ChEMBL document CHEMBL4261657",
  "about": "“Discovery of Clinical Candidate 2-(4-(2-((1 H-Benzo[ d]imidazol-2-yl)thio)ethyl)piperazin-1-yl)- N-(6-methyl-2,4-bis(methylthio)pyridin-3-yl)acetamide Hydrochloride [K-604], an Aqueous-Soluble Acyl-CoA:Cholesterol O-Acyltransferase-1 Inhibitor” (J Med Chem, 2018)",
  "key": {"[1]": {"assay": "Inhibition of ACAT in New Zealand White rabbit intestinal microsomes assessed as reduction in cholesteryl oleate formation incubated for 3 mins in presence of [14C]-oleoyl-CoA and BSA complex by TLC method", "parameters": "species or system Oryctolagus cuniculus, Intestine"}, "[2]": {"assay": "Aqueous solubility of the compound at pH 1.2", "assay_type": "physicochemical", "conditions": "aqueous solution"}, "[3]": {"assay": "Inhibition of ACAT in arterial homogenates isolated from 1% cholesterol fed New Zealand White rabbit assessed as reduction in cholesteryl oleate formation incubated for 5 mins in presence of [14C]-oleoyl-CoA and BSA complex by TLC method", "assay_type": "tissue-based, Oryctolagus cuniculus"}, "Hamster [4]": {"tested_on": "Hamster", "assay": "Antiatherosclerotic activity in Bio F1B hamster model of diet-induced atherosclerosis assessed as reduction in total plasma cholesterol at 10 mg/kg/day added to chow pellets relative to control", "assay_type": "functional, Cricetinae", "parameters": "scale not given: the % may be the effect or the level left", "how_it_was_run": "(§1)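 Male Bio F1B hamsters (8 weeks old) were fed CE-2 chow with 0.3% cholesterol and 10% coconut oil for 10 weeks, with compound mixed into the chow (n=7 per dose; reference group n=6). Plasma TC was measured by enzymatic kit. Aorta was perfusion-fixed with 4% paraformaldehyde under pentobarbital anaesthesia, opened and stained with oil red O, and lipid area was measured by image analysis. Results are % of control ± SD, analysed by Dunnett's test.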"}, "Salmonella typhimurium [5]": {"tested_on": "Salmonella typhimurium", "assay": "Genotoxicity in Salmonella typhimurium TA1537 by Ames test", "assay_type": "toxicity, organism-based", "conditions": "salmonella enterica subsp. enterica serovar typhimurium"}, "Hamster [6]": {"tested_on": "Hamster", "assay": "Antiatherosclerotic activity in Bio F1B hamster model of diet-induced atherosclerosis assessed as reduction in CE to FC ratio in liver at 1 to 30 mg/kg/day added to chow pellets", "assay_type": "functional, organism-based", "conditions": "Cricetinae"}, "[7]": {"assay": "Half life in Sprague-Dawley rat at 30 mg/kg, po by LC/MS analysis", "assay_type": "ADME, organism-based", "conditions": "in vivo", "how_it_was_run": "(§2)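 Nonfasted male Sprague-Dawley rats (8 weeks old, n = 3) were given a single oral dose of 30 mg/kg in 0.05 N HCl solution. Heparin plasma was drawn from the forearm vein at 0.5, 1, 2, 4, 6 and 8 h. Samples were basified with NH4OH, spiked with internal standard, extracted with i-PrOH/n-hexane 5:95 and quantified by positive-ion ESI LC/MS on an RP8 column at 40 °C.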"}, "[8]": {"assay": "AUC (0 to infinity) in Sprague-Dawley rat at 30 mg/kg, po by LC/MS analysis", "assay_type": "ADME, organism-based", "parameters": "dose 30 mg/kg, route oral, time infinity", "conditions": "in vivo", "how_it_was_run": "as §2"}, "[9]": {"assay": "Chemical stability of the compound in acidic condition at 10 mg after 7 days by HPLC analysis", "assay_type": "physicochemical", "conditions": "168 h"}, "[10]": {"assay": "Cmax in Sprague-Dawley rat at 30 mg/kg, po by LC/MS analysis", "assay_type": "ADME, organism-based", "parameters": "dose 30 mg/kg, route oral", "conditions": "in vivo", "how_it_was_run": "as §2"}, "Salmonella typhimurium [11]": {"tested_on": "Salmonella typhimurium", "assay": "Genotoxicity in Salmonella typhimurium TA100 by Ames test", "assay_type": "toxicity, organism-based", "conditions": "salmonella enterica subsp. enterica serovar typhimurium"}, "Hamster [12]": {"tested_on": "Hamster", "assay": "Toxicity in Bio F1B hamster model of diet-induced atherosclerosis assessed as reduction in CE to FC ratio in adrenal gland at 1 to 30 mg/kg/day added to chow pellets", "assay_type": "organism-based", "conditions": "cricetinae, in vivo, po"}, "Hamster [13]": {"tested_on": "Hamster", "assay": "Antiatherosclerotic activity in Bio F1B hamster model of diet-induced atherosclerosis assessed as reduction in CE to FC ratio in intestine at 1 to 30 mg/kg/day added to chow pellets", "assay_type": "functional, organism-based", "conditions": "Cricetinae"}, "[14]": {"assay": "Tmax in Sprague-Dawley rat at 30 mg/kg, po by LC/MS analysis", "assay_type": "ADME, organism-based", "conditions": "in vivo", "how_it_was_run": "as §2"}, "Escherichia coli": {"tested_on": "Escherichia coli", "assay": "Genotoxicity in Escherichia coli […] by Ames test", "assay_type": "toxicity, organism-based"}, "Hamster [15]": {"tested_on": "Hamster", "assay": "Antiatherosclerotic activity in Bio F1B hamster model of diet-induced atherosclerosis assessed as reduction in total plasma cholesterol at 30 mg/kg/day added to chow pellets relative to control", "assay_type": "functional, Cricetinae", "parameters": "scale not given: the % may be the effect or the level left", "how_it_was_run": "as §1"}, "Hamster [16]": {"tested_on": "Hamster", "assay": "Antiatherosclerotic activity in Bio F1B hamster model of diet-induced atherosclerosis assessed as reduction in lipid accumulation areas in aortic arch at 3 mg/kg/day added to chow pellets by oil red O staining based assay relative to control", "assay_type": "functional, Cricetinae", "parameters": "scale not given: the % may be the effect or the level left", "how_it_was_run": "as §1"}, "Hamster [17]": {"tested_on": "Hamster", "assay": "Antiatherosclerotic activity in Bio F1B hamster model of diet-induced atherosclerosis assessed as reduction in lipid accumulation areas in aortic arch at 10 mg/kg/day added to chow pellets by oil red O staining based assay relative to control", "assay_type": "functional, Cricetinae", "parameters": "scale not given: the % may be the effect or the level left", "how_it_was_run": "as §1"}, "Oryctolagus cuniculus": {"organism": "Oryctolagus cuniculus", "conditions": "New Zealand White"}, "Hamster [18]": {"tested_on": "Hamster", "assay": "Antiatherosclerotic activity in Bio F1B hamster model of diet-induced atherosclerosis assessed as reduction in total plasma cholesterol at 3 mg/kg/day added to chow pellets relative to control", "assay_type": "functional, Cricetinae", "parameters": "scale not given: the % may be the effect or the level left", "how_it_was_run": "as §1"}, "Salmonella typhimurium [19]": {"tested_on": "Salmonella typhimurium", "assay": "Genotoxicity in Salmonella typhimurium TA98 by Ames test", "assay_type": "toxicity, organism-based", "conditions": "salmonella enterica subsp. enterica serovar typhimurium"}, "Salmonella typhimurium [20]": {"tested_on": "Salmonella typhimurium", "assay": "Genotoxicity in Salmonella typhimurium TA1535 by Ames test", "assay_type": "toxicity, organism-based", "conditions": "salmonella enterica subsp. enterica serovar typhimurium"}, "[21]": {"assay": "Solubility of the compound in pH 1.0 solution", "assay_type": "physicochemical"}, "[22]": {"assay": "Solubility of the compound in 0.025N HCl", "assay_type": "physicochemical"}, "[23]": {"assay": "Solubility of the compound in 0.1N HCl", "assay_type": "physicochemical"}},
  "note": "Activity calls are given as the source filed them. The rule behind the calls is not given here.",
  "data": [
    {"smiles": "CC(C)c1cccc(C(C)C)c1NC(=O)CCCCCSc1nc2cccc(CN(C)C)c2o1", "values": [
      {"measurement": "IC50", "setting": "[1]", "value": 130, "unit": "nM"},
      {"measurement": "solubility", "setting": "[2]", "value": 400, "unit": "µg/mL"},
      {"measurement": "IC50", "setting": "[3]", "value": 96, "unit": "nM"}
    ]},
    {"smiles": "CSc1cc(C)nc(SC)c1NC(=O)CN1CCN(CCSc2nc3ccccc3o2)CC1", "values": [
      {"measurement": "Activity", "setting": "Hamster [4]", "value": 28, "unit": "%"},
      {"measurement": "Activity", "setting": "Salmonella typhimurium [5]", "value": "Non-Toxic"},
      {"measurement": "IC50", "setting": "[1]", "value": 29, "unit": "nM"},
      {"measurement": "Activity", "setting": "Hamster [6]", "value": "Active"},
      {"measurement": "half-life", "setting": "[7]", "value": 10.1, "unit": "h"},
      {"measurement": "AUC(0-inf)", "setting": "[8]", "value": 4120, "unit": "ng·h/mL"},
      {"measurement": "IC50", "setting": "[3]", "value": 33, "unit": "nM"},
      {"measurement": "Stability", "setting": "[9]", "value": "Unstable"},
      {"measurement": "Cmax", "setting": "[10]", "value": 158, "unit": "ng/mL"},
      {"measurement": "Activity", "setting": "Salmonella typhimurium [11]", "value": "Non-Toxic"},
      {"measurement": "Activity", "setting": "Hamster [12]", "value": "Toxic"},
      {"measurement": "Activity", "setting": "Hamster [13]", "value": "Active"},
      {"measurement": "Tmax", "setting": "[14]", "value": 2.8, "unit": "h"},
      {"measurement": "Activity", "setting": "Escherichia coli", "value": "Non-Toxic"},
      {"measurement": "Activity", "setting": "Hamster [15]", "value": 24, "unit": "%"},
      {"measurement": "Activity", "setting": "Hamster [16]", "value": 37, "unit": "%"},
      {"measurement": "Activity", "setting": "Hamster [17]", "value": 32, "unit": "%"},
      {"measurement": "fIC50", "setting": "Oryctolagus cuniculus", "value": 0.89, "unit": "nM"},
      {"measurement": "Activity", "setting": "Hamster [18]", "value": 73, "unit": "%"},
      {"measurement": "Activity", "setting": "Salmonella typhimurium [19]", "value": "Non-Toxic"},
      {"measurement": "Activity", "setting": "Salmonella typhimurium [20]", "value": "Non-Toxic"}
    ]},
    {"smiles": "CC(C)c1cccc(C(C)C)c1NC(=O)CC[C@H]1CCCC[C@H]1CSc1nc2ccccc2o1", "note": "(relative stereo)", "values": [
      {"measurement": "IC50", "setting": "[1]", "value": 93, "unit": "nM"},
      {"measurement": "IC50", "setting": "[3]", "value": 24, "unit": "nM"}
    ]},
    {"smiles": "CC(C)c1cccc(C(C)C)c1NC(=O)NCC1(Cc2ccc(N(C)C)cc2)CCCC1", "values": [
      {"measurement": "solubility", "setting": "[21]", "value": 2180, "unit": "µg/mL"}
    ]},
    {"smiles": "CC(C)c1cccc(C(C)C)c1NC(=O)CN1CCN(CCSc2nc3ccccc3s2)CC1", "values": [
      {"measurement": "IC50", "setting": "[1]", "value": 36, "unit": "nM"},
      {"measurement": "IC50", "setting": "[3]", "value": 16, "unit": "nM"}
    ]},
    {"smiles": "CN(C)c1ccc(NC(=O)N(Cc2cccc(CN(C(=O)Nc3ccc(N(C)C)cc3)C3CCCCCC3)c2)C2CCCCCC2)cc1.Cl.Cl", "values": [
      {"measurement": "solubility", "setting": "[22]", "value": 10000, "unit": "µg/mL"}
    ]},
    {"smiles": "CC(C)c1cccc(C(C)C)c1NC(=O)CN1CCN(CCSc2nc3ccccc3[nH]2)CC1", "values": [
      {"measurement": "IC50", "setting": "[1]", "value": 510, "unit": "nM"},
      {"measurement": "IC50", "setting": "[3]", "value": 110, "unit": "nM"}
    ]},
    {"smiles": "CC(C)c1cccc(C(C)C)c1NC(=O)CN1CCN(CCSc2nc3ncccc3o2)CC1", "values": [
      {"measurement": "IC50", "setting": "[1]", "value": 320, "unit": "nM"}
    ]},
    {"smiles": "CC(C)c1cccc(C(C)C)c1NC(=O)NCC1(Cc2ccc(N(C)C)cc2)CCCC1.Cl", "values": [
      {"measurement": "solubility", "setting": "[23]", "value": 6400, "unit": "µg/mL"}
    ]},
    {"smiles": "CC(C)c1cc(C(C)C)c(NC(=O)CN2CCN(CCSc3nc4ncccc4o3)CC2)c(C(C)C)c1", "values": [
      {"measurement": "IC50", "setting": "[1]", "value": 1300, "unit": "nM"},
      {"measurement": "IC50", "setting": "[3]", "value": 300, "unit": "nM"}
    ]},
    {"smiles": "CC(C)c1cc(C(C)C)c(NC(=O)CN2CCN(CCSc3nc4ccccc4o3)CC2)c(C(C)C)c1", "values": [
      {"measurement": "IC50", "setting": "[1]", "value": 270, "unit": "nM"},
      {"measurement": "IC50", "setting": "[3]", "value": 34, "unit": "nM"}
    ]}
  ]
}
